Paper PMC3095849 (Bioorganic & medicinal chemistry, 2011)
Counter-ions that a name gives are not always drawn. Like-named read-outs stand apart in the source and are kept apart here.

Columns and labels:
human κ opioid receptor [1] = biological target: T1, human κ opioid receptor (Homo sapiens, UniProt P41145); settings: cited from earlier work
human κ opioid receptor [2] = biological target: T1, human κ opioid receptor; experiment: Opioid binding, [3H]U69,593, CHO membranes; settings: ratio of Ki values μ/κ/δ
human κ opioid receptor [3] = biological target: T1, human κ opioid receptor; experiment: [35S]GTPγS binding assay, agonist properties, kappa; type: biochemical
human μ opioid receptor = human μ opioid receptor (Homo sapiens, UniProt P35372); experiment: [35S]GTPγS binding assay, agonist properties, mu; type: biochemical
Sequence of human μ opioid receptor (P35372 whole entry): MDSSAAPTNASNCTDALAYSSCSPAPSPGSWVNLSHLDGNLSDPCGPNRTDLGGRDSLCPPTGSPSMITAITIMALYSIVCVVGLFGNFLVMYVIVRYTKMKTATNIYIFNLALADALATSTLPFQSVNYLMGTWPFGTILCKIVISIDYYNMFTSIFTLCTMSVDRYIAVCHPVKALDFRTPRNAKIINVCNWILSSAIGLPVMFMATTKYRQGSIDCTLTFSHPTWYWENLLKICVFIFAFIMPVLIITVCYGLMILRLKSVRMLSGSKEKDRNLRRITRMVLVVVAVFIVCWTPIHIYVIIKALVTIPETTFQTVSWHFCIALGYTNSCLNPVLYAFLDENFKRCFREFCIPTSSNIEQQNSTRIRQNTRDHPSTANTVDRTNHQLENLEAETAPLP
Summary of the method: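 CHO cells stably expressing human μ receptor, grown in DMEM with 10% FBS at 37°C, 5% CO2. Membranes incubated with 12 concentrations of test compound in 50 mM Tris-HCl pH 7.4, 3 μM GDP, 3 mM MgCl2, 0.2 mM EGTA, 100 mM NaCl, plus 0.08 nM [35S]GTPγS, 60 min, 30°C. Nonspecific: 10 μM GTPγS. Filtration, scintillation counting. EC50 and Emax calculated. Three experiments in triplicate.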

human κ opioid receptor [4] = biological target: T1, human κ opioid receptor; experiment: [35S]GTPγS binding assay, inhibition of U50,488-stimulated binding, kappa; type: biochemical; settings: read-out: Kappa (Antagonist) IC50; binding stimulated by 100 nM U50,488
Summary of the method: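 Antagonist mode: membranes from CHO cells stably expressing human κ receptor, with 12 concentrations of test compound and 0.08 nM [35S]GTPγS. Buffer: 50 mM Tris-HCl pH 7.4, 3 μM GDP, 3 mM MgCl2, 0.2 mM EGTA, 100 mM NaCl. Incubated 60 min at 30°C. Nonspecific binding: 10 μM GTPγS. Filtered and counted. IC50 and Imax calculated. Three experiments in triplicate, mean ± SEM.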

T1 sequence (P41145 whole entry): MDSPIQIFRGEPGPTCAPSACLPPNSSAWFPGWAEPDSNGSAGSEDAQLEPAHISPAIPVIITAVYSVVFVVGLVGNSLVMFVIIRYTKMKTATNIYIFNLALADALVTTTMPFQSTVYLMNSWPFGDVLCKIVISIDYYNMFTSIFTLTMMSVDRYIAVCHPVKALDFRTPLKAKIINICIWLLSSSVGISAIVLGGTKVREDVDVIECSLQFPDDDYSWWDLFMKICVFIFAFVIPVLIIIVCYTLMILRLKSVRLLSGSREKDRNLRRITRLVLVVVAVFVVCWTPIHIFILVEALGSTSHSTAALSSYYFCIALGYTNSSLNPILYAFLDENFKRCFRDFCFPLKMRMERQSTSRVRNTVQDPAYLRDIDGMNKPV

| Structure (SMILES) | Selectivity μ : κ : δ (human κ opioid receptor [1]) | Selectivity μ : κ : δ (human κ opioid receptor [2]) | Functional character at κ receptor (full/partial agonist) (human κ opioid receptor [3]) | Functional character at μ receptor (full/partial agonist) (human μ opioid receptor) | IC50 (human κ opioid receptor [4]) [µM] |
| --- | --- | --- | --- | --- | --- |
| O=C(CCCCCCCCC(=O)Oc1ccc2c(c1)[C@@]13CCCC[C@H]1[C@@H](C2)N(CC1CCC1)CC3)Oc1ccc2c(c1)[C@@]13CCCC[C@H]1[C@@H](C2)N(CC1CCC1)CC3 [Compound 3] | 2/1/90 |  |  |  |  |
| O=C(/C=C/C(=O)Oc1ccc2c(c1)[C@@]13CCCC[C@H]1[C@@H](C2)N(CC1CCC1)CC3)Oc1ccc2c(c1)[C@@]13CCCC[C@H]1[C@@H](C2)N(CC1CCC1)CC3 [Compound 4] | 3/1/120 |  |  |  |  |
| CO[C@@]12CCCC[C@@]13CCN(CC1CCC1)[C@@H]2Cc1ccc(O)cc13 [Compound 8, (−)-14-methoxybutorphanol] |  | 1/1/58 | partial κ agonists |  |  |
| CO[C@@]12CCCC[C@@]13CCN(CC1CCC1)[C@@H]2Cc1ccc(OC(=O)CCCCCCCCC(=O)Oc2ccc4c(c2)[C@@]25CCCC[C@@]2(OC)[C@@H](C4)N(CC2CCC2)CC5)cc13 [Compound 9b, Bis((−)-14-methoxy-17-N-cyclobutylmethyl)morphinan-3-yl) decanedioate] |  | 1/1/50 | partial κ agonists |  |  |
| Nc1nc2cc3c(cc2s1)C[C@@H]1[C@@H]2CCCC[C@]32CCN1CC1CC1 [Compound 10, ATPM] | 31/1/592 |  |  |  |  |
| O=C(CCCCCCCCC(=O)Nc1nc2cc3c(cc2s1)C[C@@H]1[C@@H]2CCCC[C@]32CCN1CC1CC1)Nc1nc2cc3c(cc2s1)C[C@@H]1[C@@H]2CCCC[C@]32CCN1CC1CC1 [Compound 11, Bis((−)-3-aminothiazolo-N-cyclopropyl-methylmorphinan)sebacamide hydrochloride] |  | 24/1/460 | full κ agonists | partial μ agonists | > 10 |
| c1c2c(cc3sc(NCCCCCCCCCCNc4nc5cc6c(cc5s4)C[C@@H]4[C@@H]5CCCC[C@]65CCN4CC4CC4)nc13)C[C@@H]1[C@@H]3CCCC[C@]23CCN1CC1CC1 [Compound 12, (−)-3,3′-(decane-1,10-diaminothiazolo)bis(cyclopropylmethyl)morphinan hydrochloride] |  | 9/1/140 | full κ agonists | partial μ agonists | > 10 |
| CO[C@@]12CCCC[C@@]13CCN(CC1CCC1)[C@@H]2Cc1ccc(OC(=O)CCCCCCCCC(=O)OCc2ccccc2)cc13 [Compound 13b, Benzyl (−)-14-methoxy-butorphanol-3-yl decanedioate] |  | 1/1/93 | partial κ agonists |  |  |
| C=CCN1CC[C@]23c4c5ccc(OC(=O)CCCCCCCCC(=O)Oc6ccc7c(c6)[C@@]68CCCC[C@@]6(O)[C@@H](C7)N(CC6CCC6)CC8)c4O[C@H]2C(=O)CC[C@@]3(O)[C@H]1C5 [Compound 15a, (5α)-17-Allyl-14-hydroxy-6-oxo-4,5-epoxymorphinan-3-yl-17-((−)-N-cyclobutylmethyl-14-hydroxyl-mophinan-3-yl) decanedioate.] |  | 3/1/130 | partial κ agonists |  |  |
| O=C(CCCCCCCCC(=O)Oc1ccc2c(c1)[C@@]13CCCC[C@@]1(O)[C@@H](C2)N(CC1CCC1)CC3)Oc1ccc2c(c1)[C@@]13CCCC[C@H]1[C@@H](C2)N(CC1CCC1)CC3 [Compound 15b, ((−)-17-N-cyclobutylmethyl)morphinan-3-yl-((−)-14-hydroxyl-17-N-cyclobutylmethyl) morphinan-3-yl) decanedioate] |  | 1/1/110 | partial κ agonists |  |  |
| C=CCN1CC[C@]23c4c5ccc(OC(=O)CCCCCCCCC(=O)Oc6ccc7c(c6)[C@@]68CCCC[C@@]6(OC)[C@@H](C7)N(CC6CCC6)CC8)c4O[C@H]2C(=O)CC[C@@]3(O)[C@H]1C5 [Compound 15c, (5α)-17-allyl-14-hydroxy-6-oxo-4,5-epoxymorphinan-3-yl-((−)-14-methoxyl-17-N-cyclobutylmethyl)morphinan-3-yl) decanedioate] |  | 4/1/280 | partial κ agonists |  |  |
